Screens (PubChem BioAssay)
KCNQ1 pot: potentiates or activates the human KCNQ1 potassium channel; AID 2648; 310,000 compounds, 0.35% hits; P51787; CHO-K1 KCNQ1, thallium flux FluxOR fluorescence; active compounds read high; B-score at 10 µM;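 active = fluorescence ratio B-score, a plate-corrected score, at least three library SD, with initial intensity B-score within 5 SD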
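System: Stable KCNQ1 CHO-K1 line | Incubation: 90 min dye loading and 20 min compound exposure, both at room temperature | Measure: Ratio B score | Medium: Assay buffer for compound exposure, DMSO matched across wells | Compound dosing: Single-concentration screen | Probe or stimulus: K+/Tl+ depolarizing stimulus | Measured by: Kinetic FluxOR fluorescence, 10 s baseline plus 110 s post-stimulus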
KCNQ1 block: blocks the human KCNQ1 potassium channel | B-score at 10 µM | CHO-K1 KCNQ1, FluxOR thallium flux fluorescence; active compounds read high | 310,000 compounds, 1.3% hits | P51787;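 active = compounds whose thallium flux B-score, printed positive for inhibition, exceeds three library SD while starting fluorescence stays within three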;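 note: channel opened by potassium depolarization with thallium stimulus after 20 min compound exposure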
KCNK9 block: inhibitors of human KCNK9 two-pore domain potassium channel; Q9NPC2; AID 488922; 310,000 compounds, 1.2% hits; B-score at 10 µM; HEK293 KCNK9, FluxOR thallium flux fluorescence; active compounds read low;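 active = ratio B-score over 3 SD below the library mean, with starting fluorescence within 5 SD of its mean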;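 note: negative B-score means less thallium flux so channel inhibition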
hERG protect: hERG (human) protection from proarrhythmic block. CHO-hERG, FluxOR thallium flux, dofetilide IC70 present. 310,000 compounds, 0.51% hits. AID 1511. Q12809. activation (rescue from dofetilide block), less the hit threshold, % at 10 µM;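 active = activation above the mean of controls blocked by dofetilide plus 5 SD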;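 note: thallium influx through hERG after potassium depolarization seen as dye fluorescence rise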
KCNK3 block: human KCNK3 channel inhibition, primary screen. 340,000 compounds, 0.84% hits. AID 602410. B-score at 10 µM. O14649. CHO-KCNK3 thallium flux, FluxOR fluorescence; active compounds read low;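 active = B-score under library mean minus 4 SD, starting fluorescence ratio at most library mean plus 5 SD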;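 note: more negative B-score means stronger inhibition of thallium flux through KCNK3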
Kir21 inh: Kir2.1 (mouse) channel inhibition; AID 1672; P35561; B-score at 10 µM; HEK293-Kir2.1, FluxOR thallium flux fluorescence; active compounds read low; 310,000 compounds, 0.85% hits;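 active = fluorescence ratio B-score at or below minus 3 SD of library scores, with starting-brightness B-score within 2 SD, cut at about -4.2 in these data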;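 note: channel flux triggered by added potassium and thallium sulfate stimulus; B-score of peak minus minimum fluorescence over baseline after thallium stimulus; more negative B-score means stronger Kir2.1 block with less thallium influx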
Target sequence (P35561 whole entry, looked up): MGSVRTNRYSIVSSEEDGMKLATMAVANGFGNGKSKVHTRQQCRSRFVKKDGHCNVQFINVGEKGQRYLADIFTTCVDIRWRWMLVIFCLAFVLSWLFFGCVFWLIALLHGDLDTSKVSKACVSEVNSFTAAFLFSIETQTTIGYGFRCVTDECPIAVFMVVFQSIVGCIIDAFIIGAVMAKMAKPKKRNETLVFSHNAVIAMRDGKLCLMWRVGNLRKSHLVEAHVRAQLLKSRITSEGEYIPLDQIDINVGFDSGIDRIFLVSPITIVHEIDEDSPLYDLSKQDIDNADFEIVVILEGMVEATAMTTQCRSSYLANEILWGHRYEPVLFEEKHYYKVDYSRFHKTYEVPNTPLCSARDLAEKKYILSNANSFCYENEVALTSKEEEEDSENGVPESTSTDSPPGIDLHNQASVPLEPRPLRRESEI
KCNK3 confirm: human KCNK3 channel inhibition, confirmation assay; CHO-KCNK3 thallium flux, FluxOR fluorescence; 0% buffer, 100% carvedilol maximal block; ratio percent of control, % at 10 µM; AID 651638; 2,400 compounds, 99% hits; shares compounds with KCNK3 block;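 active = ratio percent of control, averaged over triplicates, above buffer control mean plus 5 SD, cut at about 64% in these data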;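 note: ratio is the fluorescence rise from min to max over baseline after thallium stimulus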
KCNK3 uninduced: counter-screen for KCNK3 inhibitors: effect in non-induced cells; shares compounds with KCNK3 block; non-induced KCNK3 parental cells, FluxOR thallium flux; active compounds read low; thallium flux ratio (lower = more inhibition) at 10 µM; 2,400 compounds, 40% hits; AID 651747;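 active = thallium flux ratio, averaged over three wells, more than 5 SD below the buffer control mean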;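 note: host cells are CHO cells without KCNK3 induction; ratio is peak minus trough fluorescence over baseline then normalized to buffer controls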
Numbers without * were called inactive; i = inactive; nt = no result shown. In the library only some 3.8% were active in any assay of this set; here they are far more common.

SMILES	KCNQ1 pot	KCNQ1 block	KCNK9 block	hERG protect	KCNK3 block	Kir21 inh	KCNK3 confirm	KCNK3 uninduced
O=C(Nc1ncc(S(=O)(=O)c2ccc([N+](=O)[O-])cc2)s1)c1ccccc1F	i	i	i	-4.1	i	-0.42	nt	nt
Cc1cc(C)cc(C(=O)Nc2cccc(NC(=O)c3ccco3)c2)c1	i	i	-8.02*	-11.4	-11.4*	-0.3	101.3*	i
CCCCCC(=O)Nc1cc(S(=O)(=O)O)cc2cc(S(=O)(=O)O)cc(O)c12	nt	nt	nt	nt	i	nt	nt	nt
CSc1nc(-c2cccs2)c(C#N)c(=O)[nH]1	i	i	i	-5.5	i	0.67	nt	nt
O=C(Nc1ccccc1O)N1c2ccccc2Sc2ccccc21	i	i	i	-18.6	-10.3*	-0.1	103.3*	i
CCc1noc(C)c1C(=O)NNC(=O)c1ccc(N(CC)CC)cc1	nt	nt	nt	nt	i	nt	nt	nt
O=C(COc1c(Cl)cccc1Cl)Nc1ccccc1N1CCCC1	i	i	i	-9.7	-9.11*	0.12	120.7*	0.132*
CCCN1Cc2cccc(C(=O)NCCc3cccc(C)c3)c2C1=O	i	i	i	-9.9	-9.73*	0.02	110.0*	0.151*
Cc1c(C(=O)N2CCN(S(=O)(=O)c3ccccc3)CC2)oc2ccc(Br)cc12	nt	nt	nt	nt	i	nt	nt	nt
CN(C)CCO[C@@H](c1ccc(Cl)cc1)c1ccccn1	i	i	i	-5.5	i	-1.01	nt	nt
CC(=O)c1ccc(N(CC(=O)NC2CCCC2)C(=O)CCC(=O)Nc2cc(C)on2)cc1	i	i	i	-6.9	i	0.4	nt	nt
CC1(C)NC(=O)N(CC(=O)OCC(=O)c2ccc(Br)s2)C1=O	nt	nt	nt	nt	i	nt	nt	nt
CCN(CC)S(=O)(=O)c1cc(Br)ccc1OC	i	i	i	-12.3	i	0.06	nt	nt
CCN(CC)Cc1cc(Nc2c3ccccc3nc3c4ccccc4n(C)c23)cc(CN(CC)CC)c1O	nt	nt	nt	nt	i	nt	nt	nt
CNC(=O)COC(=O)/C=C/c1cccc(F)c1	i	i	i	-7.5	i	0	nt	nt
CC(O)CN1C(=O)C(CC(=O)Nc2ccc(Cl)cc2)SC1=Nc1ccccc1 (stereo not given)	i	i	i	-0.5	-9.45*	-1.02	109.7*	i
COc1ccc(C)cc1NC(=O)c1ccc(S(=O)(=O)N2CCCCC2)cc1	i	i	i	-12.9	-9.65*	1.08	106.3*	0.156*
COCCN(C(=O)COC(=O)/C=C/c1ccc2ccccc2n1)c1c(N)n(Cc2ccccc2)c(=O)[nH]c1=O	i	i	i	-10.3	-12.1*	-0.22	55.0*	i
Cc1cc(C)c(S(=O)(=O)c2ccccc2)c(OC(=O)c2c(F)cccc2F)n1	i	i	i	-6.4	i	-3.16	nt	nt
O=c1c(-c2ccccc2)c(-c2ccccc2)oc2cc(O)cc(O)c12	i	13*	i	-13.9	-8.98*	-0.81	112.0*	i
CCOC(=O)c1ccccc1NC(=O)COC(=O)CC1CCCCC1	i	i	i	-5.6	-9.68*	-0.62	105.3*	0.151*
COc1ccc(NC(=O)COC(=O)Cn2cnc3ccccc32)cc1	nt	nt	nt	nt	i	nt	nt	nt
COc1ccc(Cl)cc1NC(=O)CN(C)CC(=O)Nc1ccccc1-c1ccccc1	i	i	i	-0.2	-9.71*	1.55	99.0*	i
Cc1ccc(NC(=O)CSc2nc(=O)n(CCN(C)C)c3c2CCCC3)cc1Cl	i	i	i	-10.6	-10*	-2.07	68.3*	i
CCOC(=O)c1cc(C)sc1NC(=O)CSC1=NCCS1	i	i	i	-8.8	-11.5*	-2	119.3*	i
SMILES	KCNQ1 pot	KCNQ1 block	KCNK9 block	hERG protect	KCNK3 block	Kir21 inh	KCNK3 confirm	KCNK3 uninduced
Cc1ccc(NC(=S)NCC2CCN(C(C)c3ccccc3)C2)cc1 (stereo not given)	i	i	i	-10.2	i	-0.39	nt	nt
C=CCn1c(SCC(=O)c2cccs2)nc2sc(CC)cc2c1=O	i	i	i	-9.0	-10.8*	0.04	127.7*	i
O=C(Nc1cccc(Cl)c1)OC1CCCCc2cccnc21 (stereo not given)	i	i	i	-3.4	-9.34*	0.13	116.3*	i
CCN(CC)c1nc(SCC(=O)O)nc(N(CC)CC)n1	i	i	i	-17.1	i	1.04	nt	nt
Cc1ccc(OCc2cc(C(=O)N3CCCC(O)C3)no2)cn1 (stereo not given)	i	i	i	-7.2	i	0.49	nt	nt
CC(=O)c1cccc(NC(=O)c2cccc(NC(=O)c3ccco3)c2)c1	i	i	i	-8.2	i	1.79	nt	nt
Cc1csc(SCC(=O)c2cc(C)n(Cc3cccs3)c2C)n1	i	i	i	-7.3	-9.5*	-0.93	132.7*	0.139*
CCc1noc(C)c1C(=O)OCC(=O)N(C)c1c(N)n(Cc2ccccc2)c(=O)[nH]c1=O	i	i	i	-13.7	i	-0.94	nt	nt
O=C(c1c[nH]c2ccccc12)N1CCOCC1	i	i	i	2.5	i	0.13	nt	nt
CCC(C)n1c(/C=C/c2ccccc2)nc2ccccc21 (stereo not given)	i	i	i	-19.4	-9.82*	0	88.0*	i
CCOc1ccc(N2C(=O)CC(Sc3nc4ccc(OCC)cc4s3)C2=O)cc1 (stereo not given)	i	i	i	-8.6	i	-0.47	nt	nt
C=CCn1c(SCC(=O)N2CCN(C(=O)c3ccco3)CC2)nc2sc(CC)cc2c1=O	i	i	i	-16.1	-10.7*	0.13	120.3*	0.146*
COc1ccc(C(=O)C[n+]2cc(-c3ccc(OC)cc3)n3c2CCCC3)cc1	i	i	i	-4.6	i	-0.08	nt	nt
COC(=O)C1=C(C)N=C2SC(C)C(=O)N2C1c1ccc(C(=O)OC)cc1 (stereo not given)	i	i	i	-0.1	-8.71*	-0.93	105.7*	i
N#CCCN=C(NS(=O)(=O)c1ccccc1)c1ccccc1	i	i	i	-6.2	i	-0.76	nt	nt
O=C(NCc1ccco1)C1CCCN1C(=O)Nc1ccc(Cl)cc1 (stereo not given)	i	i	i	-7.9	i	-0.31	nt	nt
CCOC(=O)/C(C#N)=C/c1cc(C)n(-c2ccc(C)cc2)c1C	i	i	i	-3.8	-9.58*	-0.21	109.7*	i
